Converted amounts (≈) assume the structure as drawn. The source made the active and inactive calls. The rule behind the calls is not given here.
molecular target: Metabotropic glutamate receptor 4 (Homo sapiens, UniProt Q14833); assay: Positive allosteric modulation of recombinant human mGlu4 receptor expressed in HEK293 cells co-expressing Gi/Gq assessed as increase in glutamate-induced calcium flux preincubated for 10 mins followed by glutamate addition measured for 3 mins by Fluo4-AM dye based fluorescence assay; format: functional, cell-based; details: hek293
Sequence (Q14833 whole entry): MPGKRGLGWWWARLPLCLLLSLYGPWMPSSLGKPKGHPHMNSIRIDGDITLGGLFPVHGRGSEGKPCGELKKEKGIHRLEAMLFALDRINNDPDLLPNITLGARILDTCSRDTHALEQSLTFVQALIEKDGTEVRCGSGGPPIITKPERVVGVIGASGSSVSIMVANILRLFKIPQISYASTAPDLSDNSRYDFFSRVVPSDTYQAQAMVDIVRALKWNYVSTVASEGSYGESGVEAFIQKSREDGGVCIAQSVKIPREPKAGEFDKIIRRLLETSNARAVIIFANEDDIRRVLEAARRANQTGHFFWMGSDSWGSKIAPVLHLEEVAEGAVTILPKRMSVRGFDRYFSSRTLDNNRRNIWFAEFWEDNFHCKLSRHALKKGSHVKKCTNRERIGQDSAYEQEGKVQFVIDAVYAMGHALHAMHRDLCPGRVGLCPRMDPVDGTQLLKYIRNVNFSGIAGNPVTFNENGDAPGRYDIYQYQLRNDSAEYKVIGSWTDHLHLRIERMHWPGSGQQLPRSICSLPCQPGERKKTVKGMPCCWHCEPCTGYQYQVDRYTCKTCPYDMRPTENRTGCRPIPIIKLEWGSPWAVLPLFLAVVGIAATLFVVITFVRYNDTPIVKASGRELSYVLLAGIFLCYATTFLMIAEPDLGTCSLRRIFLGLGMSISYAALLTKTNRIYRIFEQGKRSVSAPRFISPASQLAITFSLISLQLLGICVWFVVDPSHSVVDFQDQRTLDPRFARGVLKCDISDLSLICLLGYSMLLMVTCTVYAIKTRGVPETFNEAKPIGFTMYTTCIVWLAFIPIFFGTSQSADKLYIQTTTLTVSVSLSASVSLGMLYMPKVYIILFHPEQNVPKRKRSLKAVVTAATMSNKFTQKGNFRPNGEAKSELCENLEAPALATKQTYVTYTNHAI

Row | EC50 | SMILES
1 | Not Active | O/N=c1\cc(-c2ccc3ccccc3n2)oc2ccccc12
2 | Not Active | O/N=c1\cc(-c2cc3ccccc3cn2)oc2c(Cl)cccc12
3 | Not Active | O/N=c1\cc(-c2cnc3ccccc3n2)oc2ccccc12
4 | Not Active | O/N=c1\cc(-c2cc3ccccc3s2)oc2ccccc12
5 | Not Active | Cc1c(-c2cc3ccccc3cn2)oc2ccccc2/c1=N/O
6 | Not Active | CON=c1cc(-c2cc3ccccc3cn2)oc2ccccc12
7 | Not Active | O/N=c1\cc(-c2ccn3ccnc3c2)oc2ccccc12
8 | Not Active | Cc1cc(C)n2cnc(-c3c/c(=N\O)c4ccccc4o3)cc12
9 | Not Active | Cn1c(-c2c/c(=N\O)c3ccccc3o2)cc2ccccc21
10 | Not Active | O/N=c1\cc(-c2ccc3ccccc3c2)oc2ccccc12
11 | Not Active | O=c1cc(-c2cc3ccccc3cn2)oc2ccccc12

same assay, conditions: read-out: EC50

Row | EC50 [nM] | SMILES
12 | 1390 | COc1ccc2oc(-c3cc4ccccc4cn3)c/c(=N\O)c2c1
13 | 53 | O/N=c1\cc(-c2cc3sccc3cn2)oc2ccc(NC3CCN(c4ccncn4)CC3)cc12
14 | 35 | O/N=c1\cc(-c2cc3sccc3cn2)oc2ccc(OCCN3CCOCC3)cc12
15 | 1010 | O/N=c1\cc(-c2cc3ccccc3cn2)oc2ccc(C3CC3)cc12
16 | 35 | CN(C)C(=O)N1CC(Oc2ccc3oc(-c4cc5cccn5cn4)c/c(=N\O)c3c2)C1
17 | 980 | Cc1ccc2oc(-c3cc4ccccc4cn3)c/c(=N\O)c2c1
18 | 9840 | CN1CCN(CCOc2ccc3oc(-c4cc5ccccc5cn4)c/c(=N\O)c3c2)CC1
19 | 860 | Cn1ccc2cc(-c3c/c(=N\O)c4ccccc4o3)ncc21
20 | 53 | CC(=O)N1CC(Oc2ccc3oc(-c4cc5sccc5cn4)c/c(=N\O)c3c2)C1
21 | 17 | O/N=c1\cc(-c2cc3sccc3cn2)oc2ccc(O[C@@H]3CCN(c4ccncn4)C3)cc12
22 | 4 | O/N=c1\cc(-c2cc3sccc3cn2)oc2ccc(OC3CN(c4cccnc4)C3)cc12
23 | 19 | Cc1cc(CCCOc2ccc3oc(-c4cc5cccn5cn4)c/c(=N\O)c3c2)ccn1
24 | 310 | O/N=c1\cc(-c2cc3ccccc3cn2)oc2ccccc12
25 | 6 | CC(=O)N1CCC(COc2ccc3oc(-c4cc5sccc5cn4)c/c(=N\O)c3c2)CC1
26 | 2340 | O/N=c1\cc(-c2cc3cccn3cn2)oc2ccc(OCCN3CCCC3)cc12
27 | 50 | O/N=c1\cc(-c2cc3cccn3cn2)oc2ccc(OCCCc3cccnc3)cc12
28 | 1270 | O/N=c1\cc(-c2cc3cnccc3cn2)oc2ccccc12
29 | 160 | COCCOc1ccc2oc(-c3cc4cccn4cn3)c/c(=N\O)c2c1
30 | 106 | O/N=c1\cc(-c2cc3sccc3cn2)oc2ccc(CCCN3CCC(F)(F)CC3)cc12
31 | 3960 | O/N=c1\cc(-c2cnc3ccccc3c2)oc2ccccc12
32 | 2470 | O/N=c1\cc(-c2cc3ccccc3cn2)oc2ccc(C(F)(F)F)cc12
33 | 60 | CN1CCCC12CCN(CCOc1ccc3oc(-c4cc5sccc5cn4)c/c(=N\O)c3c1)CC2
34 | 165 | CN(C)C1CCN(CCOc2ccc3oc(-c4cc5cccn5cn4)c/c(=N\O)c3c2)CC1
35 | 3010 | COCCOc1ccc2/c(=N/O)cc(-c3cc4ccccc4cn3)oc2c1

Row | EC50 [nM] | SMILES
36 | 110 | O/N=c1\cc(-c2cc3cccn3cn2)oc2ccccc12
37 | 150 | O/N=c1\cc(-c2cc3cccn3cn2)oc2ccc(OCCN3CCC(F)(F)CC3)cc12
38 | 50 | O/N=c1\cc(-c2cc3cc[nH]c3cn2)oc2ccccc12
39 | 6990 | O/N=c1\cc(-c2ccc3ncccc3c2)oc2ccccc12
40 | 750 | COCCOc1ccc2oc(-c3cc4ccccc4cn3)c/c(=N\O)c2c1
41 | 1720 | O/N=c1\cc(-c2cc3ccccc3cn2)oc2cc(Br)ccc12
42 | 5260 | CN1CCN(CCCNc2ccc3oc(-c4cc5ccccc5cn4)c/c(=N\O)c3c2)CC1
43 | > 30000 | O/N=c1\cc(-c2cc3ccccc3[nH]2)oc2ccccc12
44 | 200 | O/N=c1\cc(-c2cc3sccc3cn2)oc2ccccc12
45 | 690 | O/N=c1\cc(-c2cc3ccccc3cn2)oc2ccc(Br)cc12
46 | 14200 | O/N=c1\cc(/C=C/c2ccccc2)oc2ccccc12
47 | 1740 | O/N=c1\cc(-c2cc3ccccc3cn2)oc2cc(CCc3ccccc3)ccc12
48 | 240 | O/N=c1\cc(-c2cc3ncccc3cn2)oc2ccccc12
49 | 10 | CC(=O)N1CCC(Oc2ccc3oc(-c4cc5cccn5cn4)c/c(=N\O)c3c2)CC1
50 | 280 | O/N=c1\cc(-c2cn3cccc3cn2)oc2ccccc12
51 | 1710 | CN1CCN(CCOc2ccc3oc(-c4cc5cccn5cn4)c/c(=N\O)c3c2)CC1
52 | > 30000 | O/N=c1\cc(-c2cc3ccccc3o2)oc2ccccc12
53 | 4 | Cc1ncccc1N1CCC(Cc2ccc3oc(-c4cc5sccc5cn4)c/c(=N\O)c3c2)CC1
54 | 130 | O/N=c1\cc(-c2cc3ccsc3cn2)oc2ccccc12
55 | 1630 | O/N=c1\cc(-c2cc3ccccc3cn2)oc2ccc(OC(F)(F)F)cc12
56 | 1160 | COc1ccc2/c(=N/O)cc(-c3cc4ccccc4cn3)oc2c1
57 | 25 | O/N=c1\cc(-c2cc3sccc3cn2)oc2ccc(CCCN3CCC(F)(F)C3)cc12
58 | 90 | O/N=c1\cc(-c2cc3sccc3cn2)oc2ccc(OCCN3CCC(F)(F)CC3)cc12

test system: not listed separately; assay: Drug uptake in Sprague-Dawley rat brain at 10 mg/kg, po after 60 mins post dose administered as single dose by LC-MS/MS analysis; format: ADME, organism-based; details: read-out: Drug uptake
How it was run: (§1)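 Rats given a single oral dose of 10 mg/kg. Brain concentrations were measured at 30, 60 and 90 min postdose, and brain AUC0–inf was determined. Values are the mean of three rats. Lower limit of quantification was 1 ng/mL.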

Row | concentration at 1 h [ng/g] | SMILES
59 | < 1 | O/N=c1\cc(-c2cc3sccc3cn2)oc2ccc(NC3CCN(c4ccncn4)CC3)cc12
60 | 521 | O/N=c1\cc(-c2cc3sccc3cn2)oc2ccc(OCCN3CCOCC3)cc12
61 | 8.8 | CN(C)C(=O)N1CC(Oc2ccc3oc(-c4cc5cccn5cn4)c/c(=N\O)c3c2)C1
62 | < 1 | CC(=O)N1CC(Oc2ccc3oc(-c4cc5sccc5cn4)c/c(=N\O)c3c2)C1
63 | 9.5 | O/N=c1\cc(-c2cc3sccc3cn2)oc2ccc(O[C@@H]3CCN(c4ccncn4)C3)cc12
64 | 26.7 | O/N=c1\cc(-c2cc3sccc3cn2)oc2ccc(OC3CN(c4cccnc4)C3)cc12
65 | 82.5 | Cc1cc(CCCOc2ccc3oc(-c4cc5cccn5cn4)c/c(=N\O)c3c2)ccn1
66 | 6.5 | CC(=O)N1CCC(COc2ccc3oc(-c4cc5sccc5cn4)c/c(=N\O)c3c2)CC1
67 | 2.3 | O/N=c1\cc(-c2cc3cccn3cn2)oc2ccc(OCCCc3cccnc3)cc12
68 | 201 | O/N=c1\cc(-c2cc3sccc3cn2)oc2ccc(CCCN3CCC(F)(F)CC3)cc12
69 | < 1 | CN1CCCC12CCN(CCOc1ccc3oc(-c4cc5sccc5cn4)c/c(=N\O)c3c1)CC2
70 | 2.9 | CN(C)C1CCN(CCOc2ccc3oc(-c4cc5cccn5cn4)c/c(=N\O)c3c2)CC1
71 | 12.1 | CC(=O)N1CCC(Oc2ccc3oc(-c4cc5cccn5cn4)c/c(=N\O)c3c2)CC1
72 | < 1 | Cc1ncccc1N1CCC(Cc2ccc3oc(-c4cc5sccc5cn4)c/c(=N\O)c3c2)CC1
73 | 197 | O/N=c1\cc(-c2cc3sccc3cn2)oc2ccc(CCCN3CCC(F)(F)C3)cc12
74 | 207 | O/N=c1\cc(-c2cc3sccc3cn2)oc2ccc(OCCN3CCC(F)(F)CC3)cc12

molecular target: Metabotropic glutamate receptor 1 (Homo sapiens) (UniProt Q13255); assay: Negative allosteric modulation of human mGlu1 receptor expressed in HEK293 cells co-expressing Gi/Gq assessed as reduction in EC20/EC80 glutamate-induced intracellular calcium level preincubated for 10 mins followed by glutamate addition measured for 3 mins by Fluo4-AM dye based fluorescence assay; format: functional, cell-based; details: not given
How it was run: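 HEK-293 cells transiently expressing human mGluR1 with a Gα15, Gqi9 or GqTOP G protein for calcium read-out; Fluo4-AM loaded. Compound added 10 min, then EC80 glutamate, fluorescence recorded 3 min; concentration–response over 20 concentrations, duplicate, three independent experiments.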

Metabotropic glutamate receptor 1 (Homo sapiens), sequence (Q13255 19-1194 limits assumed): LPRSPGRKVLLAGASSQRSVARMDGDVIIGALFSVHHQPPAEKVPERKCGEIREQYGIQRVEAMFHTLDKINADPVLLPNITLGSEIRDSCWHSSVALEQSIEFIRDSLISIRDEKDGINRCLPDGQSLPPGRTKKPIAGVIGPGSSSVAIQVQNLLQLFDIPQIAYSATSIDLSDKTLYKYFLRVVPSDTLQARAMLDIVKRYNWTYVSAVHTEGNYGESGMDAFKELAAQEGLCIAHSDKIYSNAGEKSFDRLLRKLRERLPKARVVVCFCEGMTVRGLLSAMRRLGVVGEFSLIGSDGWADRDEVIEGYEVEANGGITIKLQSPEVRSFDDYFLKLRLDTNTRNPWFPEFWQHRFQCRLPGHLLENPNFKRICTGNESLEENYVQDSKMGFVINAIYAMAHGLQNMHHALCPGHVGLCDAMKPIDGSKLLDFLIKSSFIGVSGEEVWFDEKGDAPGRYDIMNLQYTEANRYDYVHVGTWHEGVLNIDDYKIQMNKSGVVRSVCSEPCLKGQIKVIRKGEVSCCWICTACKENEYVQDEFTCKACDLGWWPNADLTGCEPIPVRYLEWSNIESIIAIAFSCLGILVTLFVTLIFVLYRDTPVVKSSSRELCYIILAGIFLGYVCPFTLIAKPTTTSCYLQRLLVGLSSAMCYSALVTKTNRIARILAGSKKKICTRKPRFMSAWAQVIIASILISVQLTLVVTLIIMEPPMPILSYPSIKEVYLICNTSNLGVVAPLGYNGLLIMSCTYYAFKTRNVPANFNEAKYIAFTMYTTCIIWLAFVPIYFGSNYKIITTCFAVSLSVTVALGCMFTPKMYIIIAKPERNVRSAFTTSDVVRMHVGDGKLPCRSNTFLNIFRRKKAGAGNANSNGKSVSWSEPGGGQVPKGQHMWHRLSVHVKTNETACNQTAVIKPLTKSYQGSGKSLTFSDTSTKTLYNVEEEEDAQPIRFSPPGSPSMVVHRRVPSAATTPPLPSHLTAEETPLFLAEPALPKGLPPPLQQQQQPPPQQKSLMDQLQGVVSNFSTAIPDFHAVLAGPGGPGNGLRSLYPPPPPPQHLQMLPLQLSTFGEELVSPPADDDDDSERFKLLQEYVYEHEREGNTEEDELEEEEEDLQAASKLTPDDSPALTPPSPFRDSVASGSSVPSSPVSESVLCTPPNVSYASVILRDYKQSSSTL

Row | Activity | SMILES
75 | Active | O=C(Nc1ccccc1)[C@]12C[C@H]1/C(=N\O)c1ccccc1O2

test system: not listed separately; assay: Drug uptake in Sprague-Dawley rat brain at 10 mg/kg, po after 90 mins post dose administered as single dose by LC-MS/MS analysis; format: ADME, organism-based; details: read-out: Drug uptake; how it was run: as §1

Row | concentration at 1.5 h [ng/g] | SMILES
76 | 281 | O/N=c1\cc(-c2cc3sccc3cn2)oc2ccc(OCCN3CCOCC3)cc12
77 | 100 | O/N=c1\cc(-c2cc3sccc3cn2)oc2ccc(CCCN3CCC(F)(F)CC3)cc12
78 | 137 | O/N=c1\cc(-c2cc3sccc3cn2)oc2ccc(CCCN3CCC(F)(F)C3)cc12
79 | 194 | O/N=c1\cc(-c2cc3sccc3cn2)oc2ccc(OCCN3CCC(F)(F)CC3)cc12

test system: not listed separately; assay: Thermodynamic solubility of the compound in water; format: physicochemical; details: read-out: Therm_solubility
How it was run: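 Thermodynamic solubility measured in milli-Q water.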

Row | solubility thermodynamic [µM] | SMILES
80 | 16.3 (≈ 5.73 µg/mL) | COCCOc1ccc2oc(-c3cc4cccn4cn3)c/c(=N\O)c2c1
81 | 0.2 (≈ 0.0555 µg/mL) | O/N=c1\cc(-c2cc3cccn3cn2)oc2ccccc12
82 | 10600 | Cl.O/N=c1\cc(-c2cc3cccn3cn2)oc2ccc(OCCN3CCOCC3)cc12

test system: not listed separately; assay: Drug uptake in Sprague-Dawley rat brain at 10 mg/kg, po after 30 mins post dose administered as single dose by LC-MS/MS analysis; format: ADME, organism-based; details: read-out: Drug uptake
How it was run: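 Rats given a single oral dose of 10 mg/kg. The first plasma sample was taken at 15 min, and sampling continued to 24 h postdose. Brain was sampled at 30 min. Values are the mean (±SEM) of 3 rats.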

Row | concentration at 0.5 h [ng/g] | SMILES
83 | 408 | O/N=c1\cc(-c2cc3sccc3cn2)oc2ccc(OCCN3CCOCC3)cc12
84 | 25.5 | CN(C)C(=O)N1CC(Oc2ccc3oc(-c4cc5cccn5cn4)c/c(=N\O)c3c2)C1
85 | < 1 | CC(=O)N1CC(Oc2ccc3oc(-c4cc5sccc5cn4)c/c(=N\O)c3c2)C1
86 | 20 | O/N=c1\cc(-c2cc3sccc3cn2)oc2ccc(O[C@@H]3CCN(c4ccncn4)C3)cc12
87 | 33.4 | O/N=c1\cc(-c2cc3sccc3cn2)oc2ccc(OC3CN(c4cccnc4)C3)cc12
88 | 77.3 | Cc1cc(CCCOc2ccc3oc(-c4cc5cccn5cn4)c/c(=N\O)c3c2)ccn1
89 | 10.7 | CC(=O)N1CCC(COc2ccc3oc(-c4cc5sccc5cn4)c/c(=N\O)c3c2)CC1
90 | 3.4 | O/N=c1\cc(-c2cc3cccn3cn2)oc2ccc(OCCCc3cccnc3)cc12
91 | 157 | O/N=c1\cc(-c2cc3sccc3cn2)oc2ccc(CCCN3CCC(F)(F)CC3)cc12
92 | < 1 | CN1CCCC12CCN(CCOc1ccc3oc(-c4cc5sccc5cn4)c/c(=N\O)c3c1)CC2
93 | 2.8 | CN(C)C1CCN(CCOc2ccc3oc(-c4cc5cccn5cn4)c/c(=N\O)c3c2)CC1
94 | 24.1 | CC(=O)N1CCC(Oc2ccc3oc(-c4cc5cccn5cn4)c/c(=N\O)c3c2)CC1
95 | 7.4 | Cc1ncccc1N1CCC(Cc2ccc3oc(-c4cc5sccc5cn4)c/c(=N\O)c3c2)CC1
96 | 275 | O/N=c1\cc(-c2cc3sccc3cn2)oc2ccc(CCCN3CCC(F)(F)C3)cc12
97 | 239 | O/N=c1\cc(-c2cc3sccc3cn2)oc2ccc(OCCN3CCC(F)(F)CC3)cc12

From ChEMBL document CHEMBL4017520, “Discovery, Structure-Activity Relationship, and Antiparkinsonian Effect of a Potent and Brain-Penetrant Chemical Series of Positive Allosteric Modulators of Metabotropic Glutamate Receptor 4” (J Med Chem, 2017)
